Tests used:
Pmp22 [1] = experiment: S16 GLuc and secNLuc Pmp22 reporter qHTS follow-up assays; format: cell-based, rat; settings: for potency on Pmp22 expression: data not shown; for effect on reporter activity: GLuc and secNLuc reporters
Pmp22 [2] = experiment: S16 secNLuc reporter cell assay; format: cell-based, rat
CMT1A patients = settings: human clinical trials; cited from earlier work
PMP22 regulatory element = experiment: S16 intronic enhancer FLuc reporter assay; format: cell-based, rat; settings: retest after completion of the study
Method in brief: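 S16 cells carrying a randomly integrated firefly luciferase reporter driven by the Pmp22 intronic enhancer were retested with test compound after the main study. Data are shown with standard deviation of two replicates.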

Pmp22 [3] = experiment: Quantitative RT-PCR of endogenous Pmp22 in S16 cells; format: cell-based, rat; settings: qRT-PCR, 1 or 10 nM, 24 h
Method in brief: (§1)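 S16 rat Schwann cells were plated at 2×10^5 cells/well in 6-well plates. They were treated for 24 h with test compound at 1 nM or 10 nM, or with DMSO (0.6%) only. RNA was purified and reverse-transcribed to cDNA. qPCR used SYBR green reactions or Taqman-based custom microfluidic arrays. Data were normalized to ActB and expressed relative to the untreated sample, set to 1 for each gene.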

[4] = system: major myelin genes and their regulators; experiment: Quantitative RT-PCR of co-regulated myelin genes and regulators in S16 cells; format: cell-based, rat; settings: qRT-PCR, 1 or 10 nM, 24 h
Method in brief: as §1

COc1ccc2c(c1)c(C1=C(c3c[nH]c4ccccc34)C(=O)NC1=O)cn2CCCN(C)C [Go 6983]
potency on Pmp22 expression (Pmp22 [1]): lack of potency

CCCCCCCCCCCCCC(=O)O[C@@H]1[C@@H](C)[C@@]2(O)[C@@H](C=C(CO)C[C@]3(O)C(=O)C(C)=C[C@@H]23)[C@@H]2C(C)(C)[C@]12OC(C)=O [PMA, Phorbol 12-myristate 13-acetate]
effect on Pmp22 reporter expression (Pmp22 [2]; nanomolar levels, 24 h, secNLuc S16 cell line): repression

O=C1O[C@H]([C@@H](O)CO)C(O)=C1O [ascorbic acid]
effect in CMT1A patients (CMT1A patients): have not shown a significant effect

CCC/C=C/C=C/C(=O)O[C@H]1/C(=C/C(=O)OC)C[C@H]2C[C@H]([C@@H](C)O)OC(=O)C[C@H](O)C[C@@H]3C[C@H](OC(C)=O)C(C)(C)[C@](O)(C[C@@H]4C/C(=C/C(=O)OC)C[C@H](/C=C/C(C)(C)[C@]1(O)O2)O4)O3 [bryostatin, Bryostatin 1]
efficacy relative to the control, bortezomib (Pmp22 [2]; S16 NLuc assay, full titration response profile): partial efficacy
effect in the intronic FLuc assay (PMP22 regulatory element): no inhibitory effect
Pmp22 expression relative to untreated S16 cells (Pmp22 [3]): ≤ 50%
Myelin-associated glycoprotein expression [4]: decline to a greater degree than Pmp22
Periaxin expression [4]: decline to a greater degree than Pmp22
expression of most of the other tested genes [4]: not affected

Cn1cc(C2=C(c3cn(C4CCN(Cc5ccccn5)CC4)c4ccccc34)C(=O)NC2=O)c2ccccc21 [enzastaurin]
potency on Pmp22 expression (Pmp22 [1]): lack of potency

CC(=O)[C@@]1(O)CC[C@H]2[C@@H]3CCC4=CC(=O)CC[C@]4(C)C3(F)[C@@H](O)C[C@@]21C (stereo partly drawn) [flugestone]
effect on reporter activity (Pmp22 [1]): increasing reporter activity

CC#C[C@]1(O)CC[C@H]2[C@@H]3CCC4=CC(=O)CCC4=C3[C@@H](c3ccc(N(C)C)cc3)C[C@@]21C [mifepristone]
effect on reporter activity (Pmp22 [1]): marginal effect
